Test results from PMC12343878 (Communications Biology, 2025).
Square brackets hold non-standard residues; d marks the D form. Peptide text beside a SMILES is read from it. * marks the point of attachment. X1 = CCCCCCCCCCCCCCCC(=O)OC[C@H](COP(=O)(O)OCCNC(=O)CCCc1ccc(N2C(=O)CC(*)C2=O)cc1)OC(=O)CCCCCCCCCCCCCCC; pS = N[C@@H](COP(=O)(O)O)C(=O)O

Legend:
AP2 [1] = target: T1, AP2 (UniProt P18484+P62743+P63010+P84092); assay: Equilibrium tensiometry binding analysis
[2] = Surface pressure - area isotherms of PM model membranes; format: physicochemical; settings: T = 21 ± 0.5 °C
AP2 [3] = target: T1, AP2; assay: Fluid-phase tapping-mode AFM of transferred monolayers; settings: CD4-presenting monolayers
Outline: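 Monolayers were transferred from a Langmuir trough onto glass coverslips by Langmuir–Schaeffer and imaged by fluid-phase tapping-mode AFM. Scans were 5 μm at 256×256 pixels and 1 Hz. A droplet of HKM buffer containing recombinant AP2 was spread and imaged before evaporation. Thickness profiles (n = 10) were Gaussian-fitted to give mean ± SD.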

[4] = SNR of Langmuir lipid monolayers before AP2; format: physicochemical; settings: Π0 = 25 ± 0.5 mN/m
AP2 [5] = target: T1, AP2; assay: High-resolution SNR rigid-body modeling of membrane-bound AP2; format: binding
Outline: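 Measured on the FIGARO time-of-flight reflectometer at 0.6° and 3.7°, 7% dλ/λ, Qz 0.007–0.25 Å−1, in 100% and 8.1% D2O contrasts. Trough monolayers at 25 ± 1 mN/m were measured before and after AP2 injection into the subphase (final 10 nM). SLD profiles were calculated from energy-minimised open, open+ and closed AP2 models (PDB […], 6qh6, 2vgl) to fit orientation and position. Fractional coverage is given as mean ± SD, n = 256.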

AP2 [6] = target: T1, AP2; assay: SNR low-resolution slab model of membrane-bound AP2 on Langmuir monolayers; format: binding; settings: AP2 10 nM
Outline: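 Langmuir-trough monolayers held at 25 ± 1 mN/m were measured on the FIGARO reflectometer, then AP2 was injected beneath them to a final bulk concentration of 10 nM. Settings were two incidence angles (0.6°, 3.7°), 7% wavelength resolution and Qz 0.007–0.25 Å−1, with 100% D2O and 8.1% D2O contrasts. The bound protein was fitted as a slab of constant SLD. Fit errors were ±1σ, checked against triplicate measurements.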

[7] = target: CD4 lipo-peptide (di-leucine peptide derived from the phosphorylated cytoplasmic tail of CD4, lipid-conjugated); assay: specular neutron reflectometry
[8] = target: TGN38 lipo-peptide (Yxxφ-containing peptide derived from the cytoplasmic tail of TGN38, lipid-conjugated); assay: specular neutron reflectometry
[9] = target: CD4 lipo-peptide (di-leucine peptide derived from the phosphorylated cytoplasmic tail of CD4, lipid-conjugated); assay: Langmuir trough surface-pressure tensiometry
[10] = target: TGN38 lipo-peptide (Yxxφ-containing peptide derived from the cytoplasmic tail of TGN38, lipid-conjugated); assay: Langmuir trough surface-pressure tensiometry

T1 sequence (P63010 1-591): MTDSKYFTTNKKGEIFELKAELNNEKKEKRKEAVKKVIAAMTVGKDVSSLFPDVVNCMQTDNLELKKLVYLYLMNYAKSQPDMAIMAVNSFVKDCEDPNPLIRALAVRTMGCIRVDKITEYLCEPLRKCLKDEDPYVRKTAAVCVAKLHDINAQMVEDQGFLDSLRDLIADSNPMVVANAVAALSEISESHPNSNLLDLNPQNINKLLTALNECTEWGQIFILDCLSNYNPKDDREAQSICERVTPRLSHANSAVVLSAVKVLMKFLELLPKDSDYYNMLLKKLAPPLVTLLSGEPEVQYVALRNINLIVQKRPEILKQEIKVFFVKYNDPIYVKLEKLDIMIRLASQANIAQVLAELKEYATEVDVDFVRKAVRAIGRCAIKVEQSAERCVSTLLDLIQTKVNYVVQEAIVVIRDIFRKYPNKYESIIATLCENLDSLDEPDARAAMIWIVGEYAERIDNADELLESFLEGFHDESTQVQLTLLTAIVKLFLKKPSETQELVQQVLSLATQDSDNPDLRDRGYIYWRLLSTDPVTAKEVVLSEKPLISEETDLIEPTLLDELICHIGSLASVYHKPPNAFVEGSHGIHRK
T1 sequence (P84092 whole entry): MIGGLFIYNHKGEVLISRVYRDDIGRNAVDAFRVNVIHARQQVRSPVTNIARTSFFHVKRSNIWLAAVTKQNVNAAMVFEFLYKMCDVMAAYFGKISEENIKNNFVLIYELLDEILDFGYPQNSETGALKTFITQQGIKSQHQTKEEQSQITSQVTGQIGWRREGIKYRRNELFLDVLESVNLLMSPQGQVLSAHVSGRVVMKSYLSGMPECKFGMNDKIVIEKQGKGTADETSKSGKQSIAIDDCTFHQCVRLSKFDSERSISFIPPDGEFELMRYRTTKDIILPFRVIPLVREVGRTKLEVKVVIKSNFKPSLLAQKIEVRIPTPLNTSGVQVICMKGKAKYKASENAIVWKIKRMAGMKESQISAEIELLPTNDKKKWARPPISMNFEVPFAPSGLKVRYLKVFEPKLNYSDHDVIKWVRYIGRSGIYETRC
T1 sequence (P18484 1-621): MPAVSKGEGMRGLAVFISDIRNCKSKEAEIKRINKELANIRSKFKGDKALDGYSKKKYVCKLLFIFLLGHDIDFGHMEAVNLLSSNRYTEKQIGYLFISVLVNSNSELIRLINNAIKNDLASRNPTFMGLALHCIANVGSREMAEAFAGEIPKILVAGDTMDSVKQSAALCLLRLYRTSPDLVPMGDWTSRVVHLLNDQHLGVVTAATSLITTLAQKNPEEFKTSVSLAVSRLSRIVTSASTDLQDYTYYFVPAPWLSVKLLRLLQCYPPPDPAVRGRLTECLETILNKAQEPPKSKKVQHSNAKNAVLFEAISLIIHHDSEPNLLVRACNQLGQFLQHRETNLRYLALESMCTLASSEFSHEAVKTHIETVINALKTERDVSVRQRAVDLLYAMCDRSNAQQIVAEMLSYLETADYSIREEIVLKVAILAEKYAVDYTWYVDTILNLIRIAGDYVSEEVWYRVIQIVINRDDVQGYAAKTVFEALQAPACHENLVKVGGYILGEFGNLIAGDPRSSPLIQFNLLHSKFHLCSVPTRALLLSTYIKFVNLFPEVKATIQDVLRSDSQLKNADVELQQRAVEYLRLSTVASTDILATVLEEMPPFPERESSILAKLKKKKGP
T1 sequence (P62743 whole entry): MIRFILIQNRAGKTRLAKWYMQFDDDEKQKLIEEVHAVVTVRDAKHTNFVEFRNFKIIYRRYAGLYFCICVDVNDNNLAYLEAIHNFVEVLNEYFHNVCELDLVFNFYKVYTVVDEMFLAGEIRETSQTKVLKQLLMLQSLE
Sequence of AP2 (recombinant adaptor protein complex 2, hetero-tetramer) (P18484 whole entry): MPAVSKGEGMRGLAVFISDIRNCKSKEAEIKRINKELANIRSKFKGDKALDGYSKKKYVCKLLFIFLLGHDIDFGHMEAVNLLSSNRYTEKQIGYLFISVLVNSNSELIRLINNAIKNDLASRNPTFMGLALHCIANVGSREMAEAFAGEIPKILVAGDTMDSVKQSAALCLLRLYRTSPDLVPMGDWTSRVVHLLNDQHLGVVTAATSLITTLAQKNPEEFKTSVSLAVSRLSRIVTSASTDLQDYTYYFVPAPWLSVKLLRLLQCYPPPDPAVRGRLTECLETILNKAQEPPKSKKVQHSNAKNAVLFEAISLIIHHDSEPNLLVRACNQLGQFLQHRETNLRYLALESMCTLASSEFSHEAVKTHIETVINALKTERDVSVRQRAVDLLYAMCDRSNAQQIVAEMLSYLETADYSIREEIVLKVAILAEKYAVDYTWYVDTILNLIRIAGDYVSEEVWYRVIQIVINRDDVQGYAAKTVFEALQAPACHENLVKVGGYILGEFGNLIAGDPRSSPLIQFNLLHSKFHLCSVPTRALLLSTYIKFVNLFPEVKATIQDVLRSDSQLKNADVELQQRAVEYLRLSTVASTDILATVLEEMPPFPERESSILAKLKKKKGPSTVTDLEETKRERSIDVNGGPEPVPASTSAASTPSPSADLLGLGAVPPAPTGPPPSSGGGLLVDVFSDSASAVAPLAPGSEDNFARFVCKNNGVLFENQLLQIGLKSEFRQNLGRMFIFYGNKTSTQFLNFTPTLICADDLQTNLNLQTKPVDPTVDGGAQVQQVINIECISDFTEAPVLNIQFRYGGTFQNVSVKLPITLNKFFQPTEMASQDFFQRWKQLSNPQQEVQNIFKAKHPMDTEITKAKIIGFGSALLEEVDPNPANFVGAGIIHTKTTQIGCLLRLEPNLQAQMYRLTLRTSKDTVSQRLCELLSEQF
Sequence of AP2 (recombinant adaptor protein complex 2, hetero-tetramer) (P63010 whole entry): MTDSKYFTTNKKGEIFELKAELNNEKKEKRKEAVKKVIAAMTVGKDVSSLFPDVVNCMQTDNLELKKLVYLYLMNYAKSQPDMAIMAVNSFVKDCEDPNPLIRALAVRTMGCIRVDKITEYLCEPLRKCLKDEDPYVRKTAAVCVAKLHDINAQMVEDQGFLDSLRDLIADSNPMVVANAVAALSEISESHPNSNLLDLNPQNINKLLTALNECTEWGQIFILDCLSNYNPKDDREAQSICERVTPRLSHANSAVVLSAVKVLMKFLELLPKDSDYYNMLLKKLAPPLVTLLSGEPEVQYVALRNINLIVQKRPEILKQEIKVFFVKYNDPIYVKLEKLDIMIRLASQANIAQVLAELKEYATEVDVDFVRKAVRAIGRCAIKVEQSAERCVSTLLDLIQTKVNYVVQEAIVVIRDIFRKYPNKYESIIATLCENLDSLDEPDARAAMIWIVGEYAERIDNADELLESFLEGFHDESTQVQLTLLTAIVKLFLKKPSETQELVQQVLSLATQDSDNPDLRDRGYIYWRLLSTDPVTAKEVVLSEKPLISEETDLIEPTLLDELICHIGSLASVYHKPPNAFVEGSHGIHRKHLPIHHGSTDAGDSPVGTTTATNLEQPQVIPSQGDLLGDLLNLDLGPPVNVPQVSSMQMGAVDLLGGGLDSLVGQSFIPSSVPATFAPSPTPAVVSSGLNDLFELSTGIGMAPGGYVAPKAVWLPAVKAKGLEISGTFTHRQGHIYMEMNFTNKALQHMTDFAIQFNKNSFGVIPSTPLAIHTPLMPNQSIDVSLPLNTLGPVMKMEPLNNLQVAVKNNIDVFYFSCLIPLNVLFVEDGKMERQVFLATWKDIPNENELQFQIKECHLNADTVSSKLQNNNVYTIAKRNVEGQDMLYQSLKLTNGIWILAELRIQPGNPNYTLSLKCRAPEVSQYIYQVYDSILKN
Sequence of AP2 (recombinant adaptor protein complex 2, hetero-tetramer) (P84092 whole entry): as the sequence (P84092 whole entry) above
Sequence of AP2 (recombinant adaptor protein complex 2, hetero-tetramer) (P62743 whole entry): as the sequence (P62743 whole entry) above

change in lateral pressure ΔΠ∞ on addition of cargo (AP2 [1]; AP2, Π0 = 25 mN/m, vs PtdIns(4,5)P2-only) | AP2 concentration above which biphasic binding behavior is observed (AP2 [1]; cargo-presenting monolayer vs PtdIns(4,5)P2-only) [nM] | increment of bright spots' thickness after AP2 (AP2 [3]) | surface coverage of AP2 (AP2 [5]; open AP2 conformation) [%] | distance of AP2 center-of-mass to membrane head group (AP2 [5]; open AP2 conformation (2xa7)) [Å] | total thickness of membrane-bound AP2 (AP2 [6]) [Å] | surface coverage of AP2 on the monolayer (with PtdIns(4,5)P2) [7] [%] | surface coverage of AP2 on the monolayer (with PtdIns(4,5)P2) [8] [%] | Kd [9] [nM] | apparent koff (combined cargo and PtdIns(4,5)P2 binding, monolayer) [9] [s⁻¹] | overall Kd (monolayer with cargo and PtdIns(4,5)P2, 35 mN/m) [9] [nM] | residence time (1/koff) on the monolayer with PtdIns(4,5)P2 [9] [s] | Kd from kinetics (monolayer with cargo and PtdIns(4,5)P2) [10] [nM] | overall Kd (monolayer with cargo and PtdIns(4,5)P2) [10] [nM] | overall Kd (monolayer with cargo and PtdIns(4,5)P2, 35 mN/m) [10] [nM] | residence time (1/koff) on the monolayer with PtdIns(4,5)P2 [10] [s] | Compound | effect on liquid expanded (LE) phase [2] | location of cargo peptides in monolayer [4]
further increases in lateral pressure | > 10 | A similar increment was also found | 24 | 10 ± 4 | 84 ± 6 |  |  |  |  |  |  |  |  |  |  | CCCCCCCCCCCCCCCC(=O)OC[C@H](COP(=O)(O)OCCNC(=O)CCCc1ccc(N2C(=O)CC(SC[C@H](N)C(=O)N[C@@H](Cc3c[nH]cn3)C(=O)N[C@@H](CCCNC(=N)N)C(=O)N[C@@H](CCCNC(=N)N)C(=O)N[C@@H](CCCNC(=N)N)C(=O)N[C@@H](CCC(N)=O)C(=O)N[C@@H](C)C(=O)N[C@@H](CCC(=O)O)C(=O)N[C@@H](CCCNC(=N)N)C(=O)N[C@@H](CCSC)C(=O)N[C@@H](COP(=O)(O)O)C(=O)N[C@@H](CCC(N)=O)C(=O)N[C@H](C(=O)N[C@@H](CCCCN)C(=O)N[C@@H](CCCNC(=N)N)C(=O)N[C@@H](CC(C)C)C(=O)N[C@@H](CC(C)C)C(=O)N[C@@H](CO)C(=O)N[C@@H](CCC(=O)O)C(=O)N[C@@H](CCCCN)C(=O)O)[C@@H](C)CC)C2=O)cc1)OC(=O)CCCCCCCCCCCCCCC (stereo partly drawn) [CD4] (H-C(X1)HRRRQAERM[pS]QIKRLLSEK-OH; N-terminus and C-terminus assumed) | did not alter the existence of the LE phase | confined to the headgroups layer
 |  |  |  |  |  | 24 | 51 | 75 | 0.00012 | 93 | 8330 | 12 | 15 | 64 | 5560 | AP2 (recombinant adaptor protein complex 2, hetero-tetramer) (from UniProt P18484 1-938; P63010 1-937; P84092 1-435; P62743 1-142) |  | 
